Test results from ChEMBL document CHEMBL3804768, “Structure-Activity Relationship Studies of Mitogen Activated Protein Kinase Interacting Kinase (MNK) 1 and 2 and BCR-ABL1 Inhibitors Targeting Chronic Myeloid Leukemic Cells” (J Med Chem, 2016).

Legend:
[1] = target: MAP kinase-interacting serine/threonine-protein kinase 1 (Homo sapiens, UniProt Q9BUB5); experiment: Inhibition of N-terminal GST-tagged MNK1 kinase domain (37 to 341 residues) (unknown origin) expressed in Escherichia coli BL21(DE3) cells using JH3 peptide substrate preincubated for 10 mins followed by substrate addition measured after 60 mins by mobility shift assay
[2] = target: T1, Vascular endothelial growth factor receptor 2 (Homo sapiens, UniProt P35968); experiment: Inhibition of human recombinant VEGFR2 expressed in sf21 cells at 1 uM using Poly(Glu:Tyr) as substrate in presence of [gamma32P]ATP
[3] = target: T2, Platelet-derived growth factor receptor beta (Homo sapiens, UniProt P09619); experiment: Inhibition of human recombinant PDGFRbeta expressed in sf21 cells at 1 uM using Poly(Glu:Tyr) as substrate in presence of [gamma32P]ATP
[4] = Permeability of compound by PAMPA; type: ADME; details: read-out: permeability
[5] = target: Receptor-type tyrosine-protein kinase FLT3 (Homo sapiens) (UniProt P36888); experiment: Inhibition of human recombinant FLT3 expressed in sf21 cells at 1 uM using Poly(Glu:Tyr) as substrate in presence of [gamma32P]ATP
[6] = target: Mast/stem cell growth factor receptor Kit (Homo sapiens, UniProt P10721); experiment: Inhibition of human recombinant c-KIT expressed in insect cells using Poly(Glu:Tyr) as substrate in presence of [gamma32P]ATP
Cytochrome P450 3A4 = Cytochrome P450 3A4 (Homo sapiens, UniProt P08684); experiment: Inhibition of CYP3A4 (unknown origin); type: ADME
[7] = target: MAP kinase-interacting serine/threonine-protein kinase 1/2 (Homo sapiens, UniProt Q9HBH9+Q9BUB5); experiment: Inhibition of MNK1/MNK2 in human HeLa cells assessed as reduction in phosphorylation of eIF4E at Ser209 after 2 hrs by AlphaScreen SureFire assay; type: cell-based
Outline: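 HeLa cells were grown in DMEM with 10% FBS and penicillin/streptomycin, seeded at 30,000 per well and left 24 h. They were then exposed to serially diluted compound in serum-free DMEM for 2 h at 37 °C and lysed with shaking for 20 min. Phospho-eIF4E Ser209 was read by AlphaScreen SureFire with 2 h acceptor and 2 h donor steps at room temperature. Dose response was run in triplicate.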

K562 = experiment: Antiproliferative activity against human K562 cells after 48 hrs by Cell-Titer-Glo luminescent cell viability assay; type: functional; details: K562, 48 h
Outline: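 Cells seeded at 5000 per well in growth medium, exposed to serial doses from 0.003 μM to 50 μM for 48 h at 37 °C, 5% CO2. Viability was read by CellTiter-Glo luminescence and GI50 taken from the dose-response curve. Dose response was run in triplicate and the curve repeated twice. K562 eIF4E-overexpressing cells were cultured in RPMI with 10% FBS.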

[8] = target: T1, Vascular endothelial growth factor receptor 2; experiment: Inhibition of human recombinant VEGFR2 expressed in sf21 cells using Poly(Glu:Tyr) as substrate in presence of [gamma32P]ATP
[9] = target: MAP kinase-interacting serine/threonine-protein kinase 2 (Homo sapiens, UniProt Q9HBH9); experiment: Inhibition of N-terminal GST-tagged MNK2 kinase domain (72 to 385 residues) (unknown origin) expressed in Escherichia coli BL21(DE3) cells using JH3 peptide substrate preincubated for 10 mins followed by substrate addition measured after 60 mins by mobility shift assay
Mus musculus [10] = experiment: Toxicity in NOD-SCID mouse xenografted with human K562 cells over expressing eIF4E assessed as body weight loss at 100 to 200 mg/kg, po qd administered through oral gavage for 14 days; type: organism-based; details: in vivo, 336 h
[11] = Clearance in CD1 mouse at 5 mg/kg, iv; type: ADME, organism-based; details: in vivo
[12] = Oral bioavailability in CD1 mouse at 50 mg/kg; type: ADME, organism-based; details: in vivo
[13] = target: T2, Platelet-derived growth factor receptor beta; experiment: Inhibition of human recombinant PDGFRbeta expressed in sf21 cells using Poly(Glu:Tyr) as substrate in presence of [gamma32P]ATP
[14] = target: Tyrosine-protein kinase ABL1 (Homo sapiens, UniProt P00519, T315I); experiment: Inhibition of full length human recombinant N-terminal His-tagged ABL (2 to 1130 residues) T315I mutant expressed in baculovirus expression system using FL-peptide 2 substrate preincubated for 10 mins followed by substrate addition measured after 60 mins by mobility shift assay
Outline: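 Buffer is 100 mM HEPES pH 7.5, 10 mM MgCl2, 0.004% Tween 20, 1 mM DTT, 0.003% Brij L23. Enzyme and compound sit 10 min before ATP/substrate is added. The reaction runs 60 min at room temperature, is stopped with 10 mM EDTA, and is read by mobility shift.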

[15] = target: Platelet-derived growth factor receptor alpha (Homo sapiens, UniProt P16234); experiment: Inhibition of human recombinant PDGFRalpha expressed in sf21 cells at 1 uM using Poly(Glu:Tyr) as substrate in presence of [gamma32P]ATP
[16] = target: Proto-oncogene tyrosine-protein kinase receptor Ret (Homo sapiens, UniProt P07949); experiment: Inhibition of human recombinant RET expressed in sf21 cells using Poly(Glu:Tyr) as substrate in presence of [gamma32P]ATP
[17] = Half life in CD1 mouse at 5 mg/kg, iv; type: ADME, organism-based; details: in vivo
[18] = Cmax in CD1 mouse at 50 mg/kg, po; type: ADME, organism-based; parameters: dose 50 mg/kg, route oral; details: in vivo
[19] = target: Fibroblast growth factor receptor 2 (Homo sapiens, UniProt P21802); experiment: Inhibition of human recombinant FGFR2 expressed in sf21 cells at 1 uM using Poly(Glu:Tyr) as substrate in presence of [gamma32P]ATP
[20] = Antiproliferative activity against human JURL-MK1 cells after 48 hrs by Cell-Titer-Glo luminescent cell viability assay; type: functional; details: JURL-MK1, 48 h
[21] = Plasma protein binding in human; type: ADME, cell-free; details: read-out: PPB (converted)
[22] = Antiproliferative activity against human KCL22 cells after 48 hrs by Cell-Titer-Glo luminescent cell viability assay; type: functional; details: KCL-22, 48 h
[23] = Clearance in CD1 mouse at 10 mg/kg, iv; type: ADME, organism-based; details: in vivo
Mus musculus [24] = experiment: Toxicity in NOD-SCID mouse xenografted with human K562 cells over expressing eIF4E assessed as body weight loss at 100 mg/kg, po qd administered through oral gavage for 14 days; type: organism-based; details: in vivo, 336 h
[25] = Half life in CD1 mouse at 10 mg/kg, iv; type: ADME, organism-based; details: in vivo

T1 sequence (P35968 whole entry): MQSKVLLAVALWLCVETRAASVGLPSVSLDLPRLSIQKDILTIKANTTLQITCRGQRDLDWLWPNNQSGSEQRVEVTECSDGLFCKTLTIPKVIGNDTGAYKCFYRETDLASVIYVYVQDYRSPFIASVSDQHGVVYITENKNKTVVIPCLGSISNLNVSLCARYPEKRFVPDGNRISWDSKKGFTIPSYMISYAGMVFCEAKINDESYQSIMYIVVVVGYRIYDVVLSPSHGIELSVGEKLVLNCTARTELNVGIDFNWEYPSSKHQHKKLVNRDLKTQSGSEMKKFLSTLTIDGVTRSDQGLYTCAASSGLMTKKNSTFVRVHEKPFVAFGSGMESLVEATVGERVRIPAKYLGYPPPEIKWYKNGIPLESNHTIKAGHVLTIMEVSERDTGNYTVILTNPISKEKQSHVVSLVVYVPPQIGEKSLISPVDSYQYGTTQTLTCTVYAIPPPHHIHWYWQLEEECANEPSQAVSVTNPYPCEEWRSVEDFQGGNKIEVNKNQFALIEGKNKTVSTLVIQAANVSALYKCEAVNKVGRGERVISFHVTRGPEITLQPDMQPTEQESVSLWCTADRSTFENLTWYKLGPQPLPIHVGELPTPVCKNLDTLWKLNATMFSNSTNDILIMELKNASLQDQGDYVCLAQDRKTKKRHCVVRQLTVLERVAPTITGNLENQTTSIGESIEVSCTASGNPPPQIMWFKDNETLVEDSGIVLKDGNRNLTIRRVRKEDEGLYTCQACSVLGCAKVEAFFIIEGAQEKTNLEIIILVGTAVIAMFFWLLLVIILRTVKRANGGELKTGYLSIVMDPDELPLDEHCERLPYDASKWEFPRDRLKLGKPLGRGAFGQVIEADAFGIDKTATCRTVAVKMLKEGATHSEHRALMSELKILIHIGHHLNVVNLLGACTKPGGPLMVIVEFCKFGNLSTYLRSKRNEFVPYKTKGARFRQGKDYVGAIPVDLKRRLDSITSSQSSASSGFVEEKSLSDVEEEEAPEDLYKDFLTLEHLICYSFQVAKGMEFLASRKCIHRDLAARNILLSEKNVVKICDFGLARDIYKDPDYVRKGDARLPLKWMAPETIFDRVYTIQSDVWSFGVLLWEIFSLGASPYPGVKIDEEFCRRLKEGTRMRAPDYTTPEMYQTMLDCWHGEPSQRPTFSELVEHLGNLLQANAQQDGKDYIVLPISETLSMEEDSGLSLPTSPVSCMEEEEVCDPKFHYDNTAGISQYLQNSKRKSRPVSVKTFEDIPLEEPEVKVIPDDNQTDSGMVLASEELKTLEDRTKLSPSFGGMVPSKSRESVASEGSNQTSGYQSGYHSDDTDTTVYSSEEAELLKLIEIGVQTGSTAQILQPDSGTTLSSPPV
T2 sequence (P09619 whole entry): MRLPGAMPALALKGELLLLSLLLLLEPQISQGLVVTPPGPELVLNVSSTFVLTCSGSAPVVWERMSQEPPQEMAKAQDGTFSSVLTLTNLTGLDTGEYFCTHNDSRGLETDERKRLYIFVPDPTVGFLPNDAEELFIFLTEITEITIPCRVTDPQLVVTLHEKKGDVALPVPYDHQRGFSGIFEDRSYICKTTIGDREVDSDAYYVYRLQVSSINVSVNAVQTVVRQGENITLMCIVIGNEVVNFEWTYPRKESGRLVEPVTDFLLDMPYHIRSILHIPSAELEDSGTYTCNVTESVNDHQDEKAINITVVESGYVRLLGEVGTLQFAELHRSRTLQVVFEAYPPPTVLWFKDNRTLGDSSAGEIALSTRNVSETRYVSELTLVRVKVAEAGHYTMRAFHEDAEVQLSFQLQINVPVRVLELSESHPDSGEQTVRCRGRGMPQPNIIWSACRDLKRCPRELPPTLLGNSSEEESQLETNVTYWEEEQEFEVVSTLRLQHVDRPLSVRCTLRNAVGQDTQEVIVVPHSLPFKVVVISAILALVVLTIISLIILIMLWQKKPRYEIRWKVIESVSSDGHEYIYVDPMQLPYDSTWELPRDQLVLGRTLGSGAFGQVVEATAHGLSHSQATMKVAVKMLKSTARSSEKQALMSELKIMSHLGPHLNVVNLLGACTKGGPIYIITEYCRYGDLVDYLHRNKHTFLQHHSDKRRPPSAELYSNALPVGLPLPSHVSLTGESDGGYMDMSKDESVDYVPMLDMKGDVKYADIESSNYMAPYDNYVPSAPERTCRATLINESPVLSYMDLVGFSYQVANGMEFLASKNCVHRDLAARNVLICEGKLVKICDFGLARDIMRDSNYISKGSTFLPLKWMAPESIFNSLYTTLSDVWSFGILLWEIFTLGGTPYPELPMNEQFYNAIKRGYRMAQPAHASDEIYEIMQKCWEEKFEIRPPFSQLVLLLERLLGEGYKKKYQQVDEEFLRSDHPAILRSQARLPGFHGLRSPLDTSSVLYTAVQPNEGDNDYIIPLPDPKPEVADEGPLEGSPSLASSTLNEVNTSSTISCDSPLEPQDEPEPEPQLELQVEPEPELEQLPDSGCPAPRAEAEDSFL
Sequence of Platelet-derived growth factor receptor alpha (P16234 whole entry): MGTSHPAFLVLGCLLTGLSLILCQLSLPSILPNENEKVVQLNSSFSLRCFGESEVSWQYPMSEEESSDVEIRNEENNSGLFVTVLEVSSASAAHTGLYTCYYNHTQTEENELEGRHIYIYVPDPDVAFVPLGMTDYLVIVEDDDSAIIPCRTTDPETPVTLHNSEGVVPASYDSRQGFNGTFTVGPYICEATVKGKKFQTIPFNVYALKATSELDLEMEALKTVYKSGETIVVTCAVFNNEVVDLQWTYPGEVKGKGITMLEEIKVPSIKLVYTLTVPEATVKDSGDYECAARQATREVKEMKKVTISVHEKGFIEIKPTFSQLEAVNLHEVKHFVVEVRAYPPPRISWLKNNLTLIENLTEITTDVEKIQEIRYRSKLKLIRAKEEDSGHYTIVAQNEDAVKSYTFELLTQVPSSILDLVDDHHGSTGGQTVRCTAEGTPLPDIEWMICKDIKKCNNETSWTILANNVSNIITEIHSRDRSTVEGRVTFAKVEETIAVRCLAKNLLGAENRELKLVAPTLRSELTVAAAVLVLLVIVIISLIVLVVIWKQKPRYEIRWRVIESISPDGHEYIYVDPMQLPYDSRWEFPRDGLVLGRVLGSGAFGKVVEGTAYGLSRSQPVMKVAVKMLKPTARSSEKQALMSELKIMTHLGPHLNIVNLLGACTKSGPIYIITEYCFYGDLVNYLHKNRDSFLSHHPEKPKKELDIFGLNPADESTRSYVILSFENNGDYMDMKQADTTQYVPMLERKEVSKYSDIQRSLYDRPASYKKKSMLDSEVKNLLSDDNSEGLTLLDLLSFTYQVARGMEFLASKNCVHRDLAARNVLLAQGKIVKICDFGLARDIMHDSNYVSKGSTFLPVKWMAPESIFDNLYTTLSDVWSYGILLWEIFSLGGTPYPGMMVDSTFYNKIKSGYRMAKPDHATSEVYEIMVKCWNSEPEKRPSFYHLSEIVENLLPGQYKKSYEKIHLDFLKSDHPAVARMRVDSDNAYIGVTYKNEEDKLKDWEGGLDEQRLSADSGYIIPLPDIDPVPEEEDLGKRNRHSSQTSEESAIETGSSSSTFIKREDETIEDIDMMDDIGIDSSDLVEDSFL
Sequence of Mast/stem cell growth factor receptor Kit (P10721 whole entry): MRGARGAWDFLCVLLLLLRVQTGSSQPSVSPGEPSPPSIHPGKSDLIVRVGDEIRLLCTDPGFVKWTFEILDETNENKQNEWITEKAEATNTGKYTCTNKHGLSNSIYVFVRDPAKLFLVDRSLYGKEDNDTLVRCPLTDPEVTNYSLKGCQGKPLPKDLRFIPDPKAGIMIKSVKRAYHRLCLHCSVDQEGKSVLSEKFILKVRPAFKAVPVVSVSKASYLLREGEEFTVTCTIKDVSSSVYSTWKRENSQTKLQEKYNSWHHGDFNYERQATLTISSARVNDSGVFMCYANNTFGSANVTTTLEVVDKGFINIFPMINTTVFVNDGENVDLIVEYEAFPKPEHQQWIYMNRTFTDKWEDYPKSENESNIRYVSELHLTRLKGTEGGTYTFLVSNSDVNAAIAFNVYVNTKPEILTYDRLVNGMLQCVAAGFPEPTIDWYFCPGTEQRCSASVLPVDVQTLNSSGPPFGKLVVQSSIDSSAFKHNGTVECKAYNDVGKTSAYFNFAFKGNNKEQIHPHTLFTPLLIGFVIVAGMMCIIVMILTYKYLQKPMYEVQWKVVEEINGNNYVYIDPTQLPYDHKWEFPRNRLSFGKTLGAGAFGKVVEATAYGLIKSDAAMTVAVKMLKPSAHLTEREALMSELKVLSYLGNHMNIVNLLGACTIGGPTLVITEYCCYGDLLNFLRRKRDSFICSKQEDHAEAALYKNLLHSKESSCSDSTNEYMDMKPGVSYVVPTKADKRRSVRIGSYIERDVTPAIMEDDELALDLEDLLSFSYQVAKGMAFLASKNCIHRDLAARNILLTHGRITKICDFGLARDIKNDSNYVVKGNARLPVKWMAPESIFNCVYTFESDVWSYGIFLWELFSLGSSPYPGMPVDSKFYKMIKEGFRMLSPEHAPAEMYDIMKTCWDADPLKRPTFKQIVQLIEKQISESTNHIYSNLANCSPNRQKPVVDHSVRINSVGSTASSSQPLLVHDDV
Sequence of MAP kinase-interacting serine/threonine-protein kinase 1 (Q9BUB5 whole entry, the tested form may be a part): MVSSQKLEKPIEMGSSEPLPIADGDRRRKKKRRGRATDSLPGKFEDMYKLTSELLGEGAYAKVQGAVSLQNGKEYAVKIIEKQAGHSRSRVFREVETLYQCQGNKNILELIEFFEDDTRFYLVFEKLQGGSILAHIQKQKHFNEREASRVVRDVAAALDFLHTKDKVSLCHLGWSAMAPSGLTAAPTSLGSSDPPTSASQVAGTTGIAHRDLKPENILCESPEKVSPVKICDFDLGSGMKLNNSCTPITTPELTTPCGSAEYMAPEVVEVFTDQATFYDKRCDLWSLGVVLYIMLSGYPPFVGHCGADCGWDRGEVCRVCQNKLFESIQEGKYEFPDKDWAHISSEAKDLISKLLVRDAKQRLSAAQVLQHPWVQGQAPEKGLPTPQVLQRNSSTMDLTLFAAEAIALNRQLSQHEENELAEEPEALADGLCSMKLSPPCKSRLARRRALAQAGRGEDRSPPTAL

Compound | IC50 [1] | inhibition [2] | inhibition [3] | Papp [4] | inhibition [5] | IC50 [6] | IC50 (Cytochrome P450 3A4) | IC50 [7] | GI50 (K562) | IC50 [8] | IC50 [9] | bioavailability [12] | IC50 [13] | IC50 [14] | inhibition [15] | IC50 [16] | Cmax [18] | inhibition [19] | GI50 [20] | fraction unbound [21] | further results
CCN1CCN(Cc2ccc(NC(=O)CNc3ccc(-c4ccc(NC(=O)C5CC5)nc4)cc3)cc2C(F)(F)F)CC1 | 2520 nM | > 99% | > 99% | 34.5 ×10⁻⁶ cm/s | > 99% | 888 nM | > 30000 nM | 180 nM | 58 nM | 24 nM | 16 nM | 80% | 1080 nM | 50 nM | > 99% | 7 nM | 2490 ng/mL | > 99% | 30 nM | 0.0008 | Activity (Mus musculus [10]): Non-toxic; clearance [11]: 45 mL/min/kg; half-life [17]: 2.14 h; GI50 [22]: 50 nM
CN1CCN(Cc2ccc(NC(=O)CNc3ccc(-c4ccc(NC(=O)C5CC5)nc4)cc3F)cc2C(F)(F)F)CC1 | 200 nM | > 99% | > 99% | 30.6 ×10⁻⁶ cm/s | > 99% | 1510 nM | > 30000 nM | 280 nM | 12 nM | 21 nM | 10 nM | 31% | 1050 nM | 20 nM | > 99% | 1 nM | 1210 ng/mL | > 99% | 1 nM | 0.0022 | clearance [23]: 50 mL/min/kg; Activity (Mus musculus [24]): Non-toxic; half-life [25]: 2.2 h; GI50 [22]: 13 nM
